The source made the active and inactive calls. The rule behind the calls is not given here.

ED50 and Block data for five compounds are collected here from ChEMBL document CHEMBL1123867, “Anticonvulsant O-alkyl sulfamates. 2,3:4,5-Bis-O-(1-methylethylidene)-beta-D-fructopyranose sulfamate and related compounds” (1987).

The test system of experiment [1] is Mus musculus. Briefly: Anticonvulsant activity by using a standard maximal electroshock test (MES) in mice, by 100 mg/kg intraperitoneal administration; i= Inactive. Also noted: dose 100 mg/kg. The class given is functional, organism-based. A digest of the protocol:
(§1)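 Supramaximal electroshock: 50-mA current (60 Hz, 0.20 s) via corneal electrodes induced hind-limb tonic extension; inhibition of this component scored as activity. Mice dosed ip and/or po in aqueous solution or suspension (ca. 0.1% Tween 80, distilled water). Tested at 30, 60, 120 and 240 min (sometimes 45 min); ten mice per time point.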
Background: The maximal electroshock test induces tonic seizures with an electrical stimulus.

Experiment [2] relates to Mus musculus. Briefly: Anticonvulsant activity by using a standard maximal electroshock test (MES) in mice, by 200 mg/kg intraperitoneal administration of the compound; I=inactive, 0-10% block. Also noted: dose 200 mg/kg. The experiment is classed as functional, organism-based. The essentials:
as §1

Experiment [3] relates to Mus musculus. Briefly: Anticonvulsant activity by using a standard maximal electroshock test (MES) in mice, by 400 mg/kg peroral administration of the compound; I=inactive, 0-10% block. The class given is functional, organism-based. The arrangement: dose 400 mg/kg. The essentials:
as §1

The subject of experiment [4] is Mus musculus. Briefly: Percentage block of the hind-limb tonic-extensor seizure was determined after application of an electric shock to mice for 60 min followed by 200 mg/kg intraperitoneal dose. The class given is functional. A digest of the protocol: (§2)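 Mouse MES test: supramaximal seizure from a 50-mA current (60 Hz, 0.20-s) through corneal electrodes. […] Ten mice per time point. Compound given in aqueous solution or in suspension in ca. 0.1% Tween 80 and distilled water. Free food and water except during testing.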

Experiment [5] concerns Mus musculus. Briefly: Percentage block of the hind-limb tonic-extensor seizure was determined after application of an electric shock to mice for 60 min followed by 400 mg/kg peroral dose. The experiment is classed as functional. As to conditions: route oral. A digest of the protocol: as §2
Experiment [6] deals with Mus musculus. The experiment can be described thus: Percentage block of the hind-limb tonic-extensor seizure was determined after application of an electric shock to mice for 120 min followed by 200 mg/kg intraperitoneal dose. The experiment is classed as functional. A digest of the protocol:
as §1

The test system of experiment [7] is Mus musculus. The experiment can be described thus: Percentage block of the hind-limb tonic-extensor seizure was determined after application of an electric shock to mice for 120 min followed by 400 mg/kg peroral dose. As to conditions: route oral. The experiment is classed as functional. The essentials: as §1
The subject of experiment [8] is Mus musculus. The experiment can be described thus: Percentage block of the hind-limb tonic-extensor seizure was determined after application of an electric shock to mice for 30 min followed by 200 mg/kg intraperitoneal dose. The experiment is classed as functional. A digest of the protocol:
as §1

Experiment [9] has as its system Mus musculus. Briefly: Percentage block of the hind-limb tonic-extensor seizure was determined after application of an electric shock to mice for 30 min followed by 400 mg/kg peroral dose. The experiment is classed as functional. As to conditions: route oral. A digest of the protocol: as §1
In experiment [10] the test system is Mus musculus. Briefly: Percentage block of the hind-limb tonic-extensor seizure was determined after application of an electric shock to mice for 240 min followed by 200 mg/kg intraperitoneal dose. The experiment is classed as functional. The essentials: as §1
Experiment [11] has as its system Mus musculus. The experiment can be described thus: Percentage block of the hind-limb tonic-extensor seizure was determined after application of an electric shock to mice for 240 min followed by 400 mg/kg peroral dose. The class given is functional. As to conditions: route oral. The essentials: as §1
In experiment [12] the test system is Mus musculus. The experiment can be described thus: Anticonvulsant activity by using a standard maximal electroshock test (MES) in mice, by intraperitoneal administration of the compound; Range 50-100 mg/kg. As to conditions: ip. The experiment is classed as functional. A digest of the protocol:
as §1

For experiment [13], the system named is Mus musculus. The experiment can be described thus: Anticonvulsant activity following p.o. administration by standard maximal electroshock test in mice. The experiment is classed as functional. As to conditions: po. A digest of the protocol:
as §1

Experiment [14] relates to Mus musculus. Briefly: Percentage block of the hind-limb tonic-extensor seizure was determined after application of an electric shock to mice for 60 min followed by 100 mg/kg intraperitoneal dose. The class given is functional. The essentials: as §1
The test system of experiment [15] is Mus musculus. The experiment can be described thus: Percentage block of the hind-limb tonic-extensor seizure was determined after application of an electric shock to mice for 120 min followed by 100 mg/kg intraperitoneal dose. The experiment is classed as functional. The essentials: as §1
In experiment [16] the test system is Mus musculus. Briefly: Percentage block of the hind-limb tonic-extensor seizure was determined after application of an electric shock to mice for 120 min followed by 200 mg/kg peroral dose. The class given is functional. As to conditions: route oral. A digest of the protocol:
as §1

Experiment [17] concerns Mus musculus. Briefly: Percentage block of the hind-limb tonic-extensor seizure was determined after application of an electric shock to mice for 30 min followed by 100 mg/kg intraperitoneal dose. The experiment is classed as functional. The essentials: as §1
Experiment [18] concerns Mus musculus. Briefly: Percentage block of the hind-limb tonic-extensor seizure was determined after application of an electric shock to mice for 30 min followed by 200 mg/kg peroral dose. As to conditions: route oral. The experiment is classed as functional. A digest of the protocol:
as §1

Experiment [19] relates to Mus musculus. The experiment can be described thus: Percentage block of the hind-limb tonic-extensor seizure was determined after application of an electric shock to mice for 240 min followed by 100 mg/kg intraperitoneal dose. The class given is functional. The essentials:
as §1

Experiment [20] deals with Mus musculus. Briefly: Percentage block of the hind-limb tonic-extensor seizure was determined after application of an electric shock to mice for 240 min followed by 200 mg/kg peroral dose. The class given is functional. As to conditions: route oral. The essentials:
as §1

The test system of experiment [21] is Mus musculus. The experiment can be described thus: Percentage block of the hind-limb tonic-extensor seizure was determined after application of an electric shock to mice for 60 min followed by 200 mg/kg peroral dose. The experiment is classed as functional. As to conditions: route oral. A digest of the protocol:
as §2

The test system of experiment [22] is Mus musculus. The experiment can be described thus: Anticonvulsant activity by using a standard maximal electroshock test (MES) in mice, by 100 mg/kg intraperitoneal administration of the compound; I =inactive. The experiment is classed as functional, organism-based. The arrangement: dose 100 mg/kg. The essentials:
as §1

Experiment [23] has as its system Mus musculus. The experiment can be described thus: Anticonvulsant activity by using a standard maximal electroshock test (MES) in mice, by 100 mg/kg intraperitoneal administration; i=inactive. Also noted: dose 100 mg/kg. The experiment is classed as functional, organism-based. The essentials: as §1
Experiment [24] has as its system Mus musculus. Briefly: Anticonvulsant activity by using a standard maximal electroshock test (MES) in mice, by intraperitoneal administration of the compound. As to conditions: ip. The class given is functional. The essentials:
as §1

Experiment [25] concerns Mus musculus. The experiment can be described thus: Percentage block of the hind-limb tonic-extensor seizure was determined after application of an electric shock to mice for 60 min followed by 10 mg/kg intraperitoneal dose. The class given is functional. The essentials: as §1
The subject of experiment [26] is Mus musculus. Briefly: Percentage block of the hind-limb tonic-extensor seizure was determined after application of an electric shock to mice for 60 min followed by 15 mg/kg peroral dose. The class given is functional. As to conditions: route oral. A digest of the protocol:
as §2

For experiment [27], the system named is Mus musculus. The experiment can be described thus: Percentage block of the hind-limb tonic-extensor seizure was determined after application of an electric shock to mice for 120 min followed by 10 mg/kg intraperitoneal dose. The class given is functional. A digest of the protocol: as §1
Experiment [28] relates to Mus musculus. The experiment can be described thus: Percentage block of the hind-limb tonic-extensor seizure was determined after application of an electric shock to mice for 120 min followed by 15 mg/kg peroral dose. The class given is functional. As to conditions: route oral. The essentials: as §1
In experiment [29] the test system is Mus musculus. The experiment can be described thus: Percentage block of the hind-limb tonic-extensor seizure was determined after application of an electric shock to mice for 30 min followed by 10 mg/kg intraperitoneal dose. The experiment is classed as functional. A digest of the protocol: as §1
In experiment [30] the test system is Mus musculus. The experiment can be described thus: Percentage block of the hind-limb tonic-extensor seizure was determined after application of an electric shock to mice for 30 min followed by 15 mg/kg peroral dose. The class given is functional. As to conditions: route oral. The essentials: as §1
In experiment [31] the test system is Mus musculus. The experiment can be described thus: Percentage block of the hind-limb tonic-extensor seizure was determined after application of an electric shock to mice for 240 min followed by 10 mg/kg intraperitoneal dose. The class given is functional. The essentials:
as §1

Experiment [32] deals with Mus musculus. The experiment can be described thus: Percentage block of the hind-limb tonic-extensor seizure was determined after application of an electric shock to mice for 240 min followed by 15 mg/kg peroral dose. The class given is functional. As to conditions: route oral. A digest of the protocol: as §1

The ED50 is the dose at which the effect has come halfway, by size or by number of responders. Take `CC1(C)OC2C3OC(C)(C)O[C@]3(CO)OC[C@H]2O1` (stereo partly drawn): the ED50 entry in [1], in experiment [2] and in experiment [3] was “inactive” in each case. In addition, the Block in experiment [4], in [5], in experiment [6], in experiment [7], in experiment [8] and in [9] was 0% in each case. Besides, the Block in experiment [10] and in experiment [11] was 0% throughout.
Take `CNS(=O)(=O)OC[C@@]12OC[C@H]3OC(C)(C)OC3C1OC(C)(C)O2` (stereo partly drawn): the values for the ED50 in experiment [12] and in experiment [13] were 50 mg/kg and 200 mg/kg, respectively. In addition, the Block in [14] is recorded as 90%; in [15] it was 80%; in [16] it was 100%; in experiment [17], 30%; in [18], 20%; in [19], 30%. For the same compound, the Block was determined as 100% in [20] and 70% in experiment [21].
Turning to `CC1(C)OC2C(OS(N)(=O)=O)C3(COC(C)(C)O3)OC[C@H]2O1` (stereo partly drawn), the ED50 result in experiment [22] was “inactive”.
As to `CC1(C)OC2C3OC(C)(C)O[C@]3(COC(=O)Nc3ccccc3)OC[C@H]2O1` (stereo partly drawn), the ED50 entry in experiment [23], in experiment [2] and in experiment [3] was “inactive” in each case. In addition, the Block in experiment [4], in [5], in [6], in experiment [7], in experiment [8] and in experiment [9] was 0% each time. For the same compound, the Block in [10] and in experiment [11] was 0% in each case.
Regarding `O=C1NC(=O)C(c2ccccc2)(c2ccccc2)N1` [PHENYTOIN], the ED50 in [24] and in [13] was 10 mg/kg throughout. Further, the Block is reported as 60% in experiment [25]; 80% in experiment [26]; 80% in experiment [27]; 70% in experiment [28]; 60% in [29]; 50% in [30]. Besides, the results for the Block in [31] and in experiment [32] were 70% and 30%, respectively.
